TPT1 inh: Candida albicans TPT1 enzyme inhibitors, primary screen, biochemical, fluorescence polarization | tRNA 2'-phosphotransferase TPT1 (Candida albicans SC5314) | recombinant caTPT1, FP RNA substrate dephosphorylation | inhibition, % at 5 µM | 300,000 tested, 0.81% active;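 active = inhibition above the mean of all tested compounds plus 3 SD, set per screening campaign, cut at about 24% in these data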;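 note: plate controls were DMSO alone for no effect and ferristatin control at 100 nM for full effect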
Rev-erbA mod: modulators of Rev-erb alpha DNA binding, primary screen, biochemical, FITC-DNA, fluorescence polarization, uHTS. Rev-erbα–FITC-DNA binding, 90 min. activity, % at 10 µM. 370,000 tested, 0.79% active;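 active = activity above about 14%, limit read from the data; passing the limit was not always enough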;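 note: 0% = DMSO wells with 35 nM protein and 100% = DMSO wells with 750 nM protein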
CSN inh: inhibitors of CSN-mediated cullin deneddylation, primary screen, biochemical, fluorescence polarization, uHTS; Purified CSN, SCF-Nedd8-OG deneddylation; 360,000 tested, 0.38% active; inhibition, % at 12.5 µM; AID 651999, 2013; COP9 signalosome complex subunit 5 (Homo sapiens), Q92905;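 active = pattern-corrected inhibition above about 35%, with an unprinted fluorescence ratio check between 0.5 and 1.5, limit read from the data, passing the limit was not always enough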;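 note: 0% = enzyme with substrate and 100% = substrate without enzyme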
Target sequence (Q92905 whole entry, looked up, one chain of several): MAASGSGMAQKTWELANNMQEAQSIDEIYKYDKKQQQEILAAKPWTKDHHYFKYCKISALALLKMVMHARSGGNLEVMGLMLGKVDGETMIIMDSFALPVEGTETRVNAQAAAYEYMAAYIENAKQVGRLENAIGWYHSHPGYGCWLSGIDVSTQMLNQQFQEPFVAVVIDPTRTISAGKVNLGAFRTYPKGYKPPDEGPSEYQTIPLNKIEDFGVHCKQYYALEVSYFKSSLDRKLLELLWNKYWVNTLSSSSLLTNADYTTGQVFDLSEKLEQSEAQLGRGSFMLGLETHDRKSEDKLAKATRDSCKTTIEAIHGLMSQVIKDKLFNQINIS
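Schedule: reaction 90 min, room temperature / Assay system: HEK293T-derived human Csn5 enzyme / Input: Csn5 at 0.24 nM final / Measure: inhibition of Csn5 cleavage, % / Control set: substrate-only high control, full reaction low control / Technique: fluorescence polarization of the substrate / Buffer or medium: Tris/NaCl/DTT buffer, pH 7.5 / Reagent: SCFSkp2-Nedd8OG substrate at 10 nM final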
HNF4A DNA FP: change in binding of human HNF4A to DNA, primary screen, biochemical, fluorescence polarization, FITC-DNA; activity change, % at 10 µM; Hepatocyte nuclear factor 4-alpha (Homo sapiens), P41235; 1 h; AID 1224865, 2016; 360,000 tested, 0.3% active; in the data active = activity change above about 30%, passing the limit was not always enough
The depositor's hits bear a star. Compounds with a hit are over-represented: about 1.7% of the library has one in this group of screens.

How did COC(=O)[C@]12C[C@H](CC(=O)NCC3CCCCC3)C(=O)N(Cc3ccco3)C1=C[C@H](C(C)C)O[C@@H]2C1CC1 do in these assays?
Rev-erbA mod: 5

What do the screens show for `CCCOC(=O)c1cc(-c2ccc(/C=C3/C(=O)N(C)C(=O)C(C#N)=C3C)o2)ccc1Cl`?
TPT1 inh: 24*; CSN inh: 9; HNF4A DNA FP: 3

What do the screens show for `C#CCN1CC(COc2ccccc2)OCCS1(=O)=O` (centres undefined)?
Rev-erbA mod: -5

What do the screens show for `C=CC(=O)Nc1cccc(Nc2nc(N[C@H]3CC[C@H](N(C)C)CC3)nc3c2ncn3C(C)C)c1`?
CSN inh: 112*; HNF4A DNA FP: 40

How did O=C(NCCCN1CCCCCC1)c1ccc(CS(=O)(=O)Cc2ccccc2F)o1 do in these assays?
Rev-erbA mod: 0; CSN inh: 97*; HNF4A DNA FP: 128

What do the screens show for `CN1\C(=C/C=C/C=C/C=[N+](C)C)C(C)(C)c2ccccc21`?
Rev-erbA mod: -17; CSN inh: 120; HNF4A DNA FP: 102*

Results for CN(C)c1ccc([C@@H]2[C@@H]([N+](=O)[O-])[C@H]3C=Cc4ccccc4N3[C@H]2C(=O)c2ccc(Cl)cc2)cc1 ?
TPT1 inh: 82*; Rev-erbA mod: 0; CSN inh: 24; HNF4A DNA FP: 30

What do the screens show for `Fc1ccc2nc(-c3ccc(CN4CCC(c5nc6ccccc6[nH]5)CC4)cc3)c(-c3ccccc3)nc2c1`?
Rev-erbA mod: -1

Results for CCNC(=O)N1C[C@H]2CON(C)[C@H]2C[C@H]1c1ccc(N2CCCCC2)cc1 ?
Rev-erbA mod: -9

What do the screens show for `Cc1cccc(N=C2NC(=O)/C(=C/c3cccnc3)S2)c1C`?
TPT1 inh: 1; Rev-erbA mod: 9; CSN inh: -3; HNF4A DNA FP: 2

Results for O=C(Nc1ccc(-n2cnnn2)cc1)c1cn2ccccc2n1 ?
TPT1 inh: 1; Rev-erbA mod: -10; CSN inh: 46*; HNF4A DNA FP: 21

What do the screens show for `Cc1noc(C)c1COc1ccc(C(=O)OCC(=O)N2CC3(C)CC2CC(C)(C)C3)cc1` (centres undefined)?
TPT1 inh: -5; Rev-erbA mod: -6; CSN inh: 37*; HNF4A DNA FP: 1

What do the screens show for `COc1ccc(NC(=S)N(CCN(C)C)C(C)c2ccncc2)cc1Cl` (centres undefined)?
TPT1 inh: 0; Rev-erbA mod: -4; CSN inh: 3; HNF4A DNA FP: 44*

What do the screens show for `COCc1nc2sc3c(c2c(=O)[nH]1)CCCC3`?
TPT1 inh: -5; Rev-erbA mod: 0; CSN inh: 5; HNF4A DNA FP: 1

What do the screens show for `O=C(C=Cc1ccc(O)c(O)c1)NCC(=O)NC(Cc1ccccc1)C(=O)O` (centres undefined)?
Rev-erbA mod: -3

What do the screens show for `O=C(NCC1CCCO1)c1cn(Cc2ccccc2)nc1-c1ccc(Cl)cc1` (centres undefined)?
Rev-erbA mod: -2; CSN inh: -7; HNF4A DNA FP: -2

How did Cc1ccc2c(c1)N(Cc1cccc(C#N)c1)C=NS2(=O)=O do in these assays?
TPT1 inh: -2; Rev-erbA mod: 0; CSN inh: 100*; HNF4A DNA FP: -2

How did COC(=O)C1=NN(c2ccc(Cl)cc2)C2C(=O)N(c3ccccc3OC)C(=O)C12 (centres undefined) do in these assays?
TPT1 inh: 1; Rev-erbA mod: -2; CSN inh: -2; HNF4A DNA FP: -1

How did COc1ccc(OCCOc2ccc(/C=C3\C(=N)N4N=C(C)SC4=NC3=O)cc2)cc1 do in these assays?
Rev-erbA mod: -11; CSN inh: 46*; HNF4A DNA FP: -10

What do the screens show for `CC1CCCN(c2cccc3c2S(=O)(=O)N([C@H](C)c2ccccc2)C[C@@H](COCc2ccccc2)O3)C1` (some centres undefined)?
Rev-erbA mod: 1

Results for COc1ccccc1OCCOc1ccc(/C=C2/C(=N)N3OC(C)=CC3=NC2=O)cc1OC ?
TPT1 inh: 2; Rev-erbA mod: 11; CSN inh: 50*; HNF4A DNA FP: 1

What do the screens show for `C=CCn1c(SCC(=O)O)nnc1-c1ccco1`?
Rev-erbA mod: 0

What do the screens show for `Cn1c(/C=C/c2ccc([N+](=O)[O-])o2)nc2ccccc2c1=O`?
TPT1 inh: -40; CSN inh: 29; HNF4A DNA FP: 59*

How did Clc1ccc2nc(-c3ccco3)c(Cc3ccccc3)n2c1 do in these assays?
Rev-erbA mod: -13; CSN inh: 36*; HNF4A DNA FP: 0

Results for CC(C)[C@@H](C)/C=C/[C@@H](C)[C@H]1CC[C@@H]2[C@]1(C)CCC1[C@]23C=C[C@]2(C[C@@H](O)CC[C@]12C)N(c1cnccn1)O3 (some centres undefined) ?
Rev-erbA mod: 3

How did O=C(NCc1cccs1)c1csc(COCCO)n1 do in these assays?
Rev-erbA mod: -7; CSN inh: -4; HNF4A DNA FP: -1

Results for COC(=O)[C@@]12CCCCC=C1N(CCc1ccc(Cl)cc1)C(=O)[C@H]2CC(=O)NCCCCc1ccccc1 ?
Rev-erbA mod: 8

Results for COc1ccc(N2CCN(CCNS(=O)(=O)c3c(C(C)C)cc(C(C)C)cc3C(C)C)CC2)cc1 ?
Rev-erbA mod: -1

How did N#C/C=C/C(=C\Nc1ccc(Cl)cc1)S(=O)(=O)c1ccccc1 do in these assays?
TPT1 inh: 1; Rev-erbA mod: -1; CSN inh: 3; HNF4A DNA FP: 0

What do the screens show for `C#CCOCCOCCOCCNc1nc(N2CCOCC2)nc(N2CCN(C(=O)[C@H](CCC(=O)O)n3cc(C(N)CC(C)C)nn3)CC2)n1` (some centres undefined)?
Rev-erbA mod: -2

Results for CC(NC(=O)/C(C#N)=C1\N=C(NC(=O)c2cccs2)c2ccccc21)c1ccccc1 (centres undefined) ?
TPT1 inh: 9; Rev-erbA mod: 6; CSN inh: 15; HNF4A DNA FP: 55*

What do the screens show for `Cc1ccc(OCc2nnc(SCC(=O)Nc3ccc(S(=O)(=O)Nc4cc(C)nc(C)n4)cc3)n2Cc2ccco2)cc1`?
Rev-erbA mod: -2

What do the screens show for `O=C(NCCC1=CCCCC1)C1CCC(CNc2c(N3CCCC3)c(=O)c2=O)CC1` (centres undefined)?
TPT1 inh: 2; Rev-erbA mod: 7; CSN inh: 4; HNF4A DNA FP: 29*

What do the screens show for `Cc1cnc(NC(=O)c2ccc3c(c2)OCCO3)s1`?
Rev-erbA mod: 4; CSN inh: -5; HNF4A DNA FP: 4

Results for CC(C)(N[C@@H](Cc1ccccc1)C(=O)NCC(c1ccccc1)c1ccccc1)C(=O)NC1CCCCC1 ?
Rev-erbA mod: -4

Screening results from PubChem BioAssay.
